In ChEMBL document CHEMBL1138617, “Synthesis of potent antitumor and antiviral benzofuran derivatives” (Bioorg Med Chem Lett, 2009):
pEC50, pIC50: −log10 of the molar value. Where a name gives a salt, the structure may show the parent alone.

Legend:
[1] = (§1) Inhibition of HCV NS3/4A protease activity after 48 hrs by RT-PCR; parameters: species or system Hepacivirus hominis
Hepacivirus hominis = experiment: as §1
G-361 = experiment: Cytotoxicity against human G361 cells by MTT assay; assay type: functional, cell-based
Method in brief: (§2)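 Growth inhibition by MTT assay (Mosmann method) on human cancer cell lines and on normal human fetal lung fibroblast WI 38 cells.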

[2] = Cytotoxicity against human hepatocytes by MTT assay; assay type: cell-based, Hepatocyte
K562 = experiment: Cytotoxicity against human K562 cells by MTT assay; assay type: functional, cell-based; method in brief: as §2
[3] = Cytotoxicity against human WI38 cells by MTT assay; assay type: cell-based; conditions: WI-38; method in brief: as §2
[4] = Cytotoxicity against human RKOp27 cells by MTT assay; assay type: functional, cell-based
HCV NS3-4A protease = experiment: Therapeutic index, ratio of CC50 for human hepatocytes to IC50 for HCV NS3-4A protease; assay type: cell-based, Hepatocyte; conditions: read-out: Ratio CC50/IC50
HL-60 = experiment: Cytotoxicity against human HL60 cells by MTT assay; assay type: functional, cell-based; method in brief: as §2
NCI-H460 = experiment: Cytotoxicity against human NCI-H460 cells by MTT assay; assay type: functional, cell-based
GOTO = experiment: Cytotoxicity against human GOTO cells by MTT assay; assay type: functional, cell-based; method in brief: as §2
[5] = target: Human immunodeficiency virus type 1 reverse transcriptase (Human immunodeficiency virus 1, UniProt Q72547); experiment: Inhibition of recombinant HIV1 reverse transcriptase in cell free Quan-T-RT by scintillation proximity assay
U-937 = experiment: Cytotoxicity against human U937 cells by MTT assay; assay type: functional, cell-based; method in brief: as §2
SK-MEL-28 = experiment: Cytotoxicity against human SK-MEL-28 cells by MTT assay; assay type: functional, cell-based; method in brief: as §2
[6] = tested on: Human immunodeficiency virus; experiment: Antiviral activity against HIV infected in human CEM-SS cells assessed as inhibition of virus induced cell killing by XTT assay; assay type: functional, organism-based; conditions: Human immunodeficiency virus 1, CEM-SS
Method in brief: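 Microtiter anti-HIV assay in CEM-SS cells or fresh human PBMCs, measuring inhibition of HIV-induced cell killing or HIV replication. Read-out is XTT tetrazolium reduction to formazan by viable cells.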

[7] = Therapeutic index, ratio of toxic dose of drug for 50% of the population TD50 to minimum effective dose ED50 of the population; conditions: read-out: Ratio TD50/ED50
SF-268 = experiment: Cytotoxicity against human SF268 cells by MTT assay; assay type: functional, cell-based
NB1 = experiment: Cytotoxicity against human NB-1 cells by MTT assay; assay type: functional, cell-based; method in brief: as §2
SK-OV-3 = experiment: Cytotoxicity against human SKOV3 cells by MTT assay; assay type: functional, cell-based

Row | SMILES | pIC50 [1] | IC90 (Hepacivirus hominis) | pIC50 (G-361) | CC50 [2] | pIC50 (K562) | pIC50 [3] | pIC50 [4] | selectivity ratio (HCV NS3-4A protease) | pIC50 (HL-60) | pIC50 (NCI-H460) | pIC50 (GOTO) | pIC50 [5] | pIC50 (U-937) | pIC50 (SK-MEL-28) | pEC50 [6] | selectivity ratio [7] | pIC50 (SF-268) | pIC50 (NB1) | pIC50 (SK-OV-3)
1 | COc1c(C(=O)C2=CN3C(=CN=C2)Nc2ccccc23)c(O)c(OC)c2occc12 | 6.35 | 955 nM | 10.50 | 256000 nM | 10.47 | 10.48 | 10.56 | 577 | 10.49 | 10.59 | 10.48 | 5.03 | 10.48 | 10.49 | 9.46 | 21700 | – | – | –
2 | CCNc1cccnc1N1CCN(C(=O)c2cc3cc(OC)ccc3[nH]2)CC1 [ATEVIRDINE MESYLATE] | – | – | – | – | – | – | – | – | – | – | – | – | – | – | 9.00 | – | – | – | –
3 | Nc1ccn([C@@H]2O[C@H](CO)[C@@H](O)C2(F)F)c(=O)n1 [GEMCITABINE HYDROCHLORIDE] | – | – | – | – | – | – | – | – | – | 8.67 | – | – | – | – | – | – | – | – | –
4 | COc1c(C(=O)c2cnc3nc4ccccc4n3c2)c(O)c(OC)c2occc12 | 6.25 | 1320 nM | 10.58 | 234000 nM | 10.57 | 10.33 | 10.56 | 415 | 10.59 | 10.56 | 10.56 | 4.59 | 10.57 | 10.60 | 10.70 | 1.14e+06 | – | – | –
5 | COc1c(C(=O)C2=CN3C=CC=CC3N=C2)c(O)c(OC)c2occc12 (configuration not stated) | < 4.00 | – | 10.32 | – | 10.35 | 10.59 | 10.56 | – | 10.56 | 10.56 | 10.48 | 4.79 | 10.53 | 10.52 | 10.52 | 23500 | – | – | –
6 | COc1c(C(=O)/C=C/Nc2ccncc2)c(O)c(OC)c2occc12 | 6.01 | 2310 nM | 10.58 | 435000 nM | 10.58 | 10.60 | 10.59 | 441 | 10.58 | 10.55 | 10.60 | 5.32 | 10.58 | 10.55 | 11.00 | 1260 | – | – | –
7 | Nc1ccn([C@@H]2O[C@H](CO)[C@@H](O)[C@@H]2O)c(=O)n1 [CYTARABINE] | – | – | – | – | – | – | – | – | – | – | – | – | – | – | – | – | 8.11 | – | –
8 | COc1c(C(=O)C2=CN3C(=CN=C2)Nc2ccccc23)c(O)cc2occc12 | < 4.00 | – | 10.50 | – | 10.53 | 10.55 | 10.59 | – | 10.52 | 10.59 | 10.54 | 4.32 | 10.52 | 10.52 | 10.22 | 23500 | – | – | –
9 | CCC[C@H](NC(=O)[C@@H]1[C@H]2CCC[C@H]2CN1C(=O)[C@@H](NC(=O)[C@@H](NC(=O)c1cnccn1)C1CCCCC1)C(C)(C)C)C(=O)C(=O)NC1CC1 | 6.70 | 450 nM | – | 90000 nM | – | – | – | 1200 | – | – | – | – | – | – | – | – | – | – | –
10 | NCc1nc2ccccc2[nH]1 | 6.06 | 2120 nM | 10.52 | 451000 nM | 10.50 | 10.57 | 10.59 | 515 | 10.54 | 10.49 | 10.58 | 5.29 | 10.53 | 10.52 | 11.00 | 1760 | – | – | –
11 | COc1cccc2c1C(=O)c1c(O)c3c(c(O)c1C2=O)C[C@@](O)(C(=O)CO)C[C@@H]3O[C@H]1C[C@H](N)[C@H](O)[C@H](C)O1 [DOXORUBICIN] | – | – | – | – | 8.18 | – | – | – | – | – | 8.33 | – | 8.35 | – | – | – | – | 8.29 | 8.38
12 | COc1c(C(=O)C2=CN3OC(C)=NC3N=C2)c(O)c(OC)c2occc12 (configuration not stated) | < 4.00 | – | 10.54 | – | 10.55 | 10.55 | 10.59 | – | 10.55 | 10.59 | 10.55 | 9.52 | 10.48 | 10.47 | 10.40 | 7690 | – | – | –
13 | COc1c(C(=O)C2=CN3C=CNC=C3N=C2)c(O)c(OC)c2occc12 | < 4.00 | – | 10.53 | – | 10.49 | 10.43 | 10.55 | – | 10.58 | 10.59 | 10.59 | 4.84 | 10.55 | 10.59 | 10.05 | 20000 | – | – | –
14 | CCCCCOC(=O)Nc1nc(=O)n([C@@H]2O[C@H](C)[C@@H](O)[C@H]2O)cc1F [CAPECITABINE] | – | – | – | – | – | – | 8.36 | – | – | – | – | – | – | – | – | – | – | – | –
15 | COc1c2occc2c(OC)c2c(=O)c(C=O)coc12 | 6.38 | 796 nM | 10.58 | 234000 nM | 10.59 | 10.49 | 10.59 | 556 | 10.50 | 10.55 | 10.56 | 4.76 | 10.54 | 10.58 | 10.70 | 32600 | – | – | –
16 | COc1c(C(=O)C2=CN3C=CSC3N=C2)c(O)c(OC)c2occc12 (configuration not stated) | 6.47 | 1120 nM | 10.42 | 127000 nM | 10.35 | 10.55 | 10.55 | 371 | 10.59 | 10.59 | 10.55 | 4.82 | 10.55 | 10.55 | 10.40 | 22600 | – | – | 8.48
